According to ChEMBL document CHEMBL3244325, “Diastereoisomeric N-tetrahydrofurfurylnoroxymorphones with opioid agonist--antagonist properties” (J Med Chem, 1977):

Assays:
Mus musculus [1] = assay: Ratio of morphine hydrochloride ED50 to compound ED50 for sc dosed mouse assessed as inhibition of phenylquinone-induced writhing; assay type: functional
[2] = Toxicity in sc dosed mouse; assay type: organism-based; conditions: in vivo
How it was run: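 Acute toxicity in mice, expressed as LD50 calculated by the Litchfield and Wilcoxon method.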

Mus musculus [3] = assay: Analgesic activity in sc dosed mouse by tail clip method; assay type: functional
Mus musculus [4] = species: Mus musculus; assay: Inhibition of morphine-induced analgesia in mouse by tail clip method; assay type: functional
How it was run: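 Mice dosed subcutaneously; morphine antagonism measured as suppression of morphine analgesia by a tail-clip-based procedure. AD50 in mg/kg estimated by graphical evaluation of log dose-response curves.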

Mus musculus [5] = assay: Analgesic activity in sc dosed mouse assessed as inhibition of phenylquinone-induced writhing; assay type: functional
Mus musculus [6] = assay: Ratio of LD50 in sc dosed mouse to ED50 in sc dosed mouse by writhing test
Mus musculus [7] = assay: Analgesic activity in sc dosed mouse by hot plate method; assay type: functional

Row | Compound | Ratio ED50 (Mus musculus [1]) | LD50 [2] [mg/kg] | ED50 (Mus musculus [3]) [mg/kg] | AD50 (Mus musculus [4]) [mg/kg] | ED50 (Mus musculus [5]) [mg/kg] | Ratio LD50/ED50 (Mus musculus [6]) | ED50 (Mus musculus [7]) [mg/kg]
1 | Cl.O=C1CC[C@@]2(O)[C@H]3Cc4ccc(O)c5c4[C@@]2(CCN3C[C@H]2CCCO2)[C@H]1O5 | 25 | 955 | 200 | 4 | 0.02 | 47750 | 1.9
2 | Cl.O=C1CC[C@@]2(O)[C@H]3Cc4ccc(O)c5c4[C@@]2(CCN3C[C@@H]2CCCO2)[C@H]1O5 |  | 810 |  | 5 |  |  | 
3 | CN1CC[C@]23c4c5ccc(O)c4O[C@H]2[C@@H](O)C=C[C@H]3[C@H]1C5.Cl [MORPHINE HYDROCHLORIDE] |  |  | 11 |  | 0.5 |  | 1.2
4 | C=CCN1CC[C@]23c4c5ccc(O)c4O[C@H]2[C@@H](O)C=C[C@H]3[C@H]1C5.Cl [NALORPHINE HYDROCHLORIDE] |  | 560 |  | 1 | 0.5 |  | 
5 | C=CCN1CC[C@]23c4c5ccc(O)c4O[C@H]2C(=O)CC[C@@]3(O)[C@H]1C5.Cl [NALOXONE HYDROCHLORIDE] |  | 286 |  | 0.03 |  |  | 
6 | CC(C)=CCN1CCC2(C)c3cc(O)ccc3CC1C2C.Cl (stereo not given) [PENTAZOCINE HYDROCHLORIDE] |  | 220 |  | 8 | 1.4 |  | 
